Compounds with a hit are over-represented: about 1.9% of the library has one in this group of screens.
HIF activator – HIF pathway transcriptional activators, primary screen, cell-based, U2OS HRE-luciferase, luminescence; U2OS HRE-luciferase reporter; normalized: DMSO 0%, desferrioxamine 100%; activation, % at 7.5 µM (by protocol); 300,000 compounds, 0.32% hits; AID 1910, 2009;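 active = mean activation of at least 10% of the iron chelator positive control signal, with at least half of replicates also reaching 10%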
ABHD5-PLIN5 inh – ABHD5-PLIN5 interaction inhibitors, primary screen, cell lysate, split luciferase complementation, luminescence | Perilipin-5 (Homo sapiens) + 1-acylglycerol-3-phosphate O-acyltransferase ABHD5 (Homo … | Split G. princeps luciferase complementation, 4 h | inhibition, % at 4 µM | 360,000 compounds, 0.78% hits | AID 602281, 2012;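 active = inhibition above the mean inhibition across every tested compound plus 3 SD, cut at about 22% in these data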
Target sequence (Q00G26 whole entry, looked up): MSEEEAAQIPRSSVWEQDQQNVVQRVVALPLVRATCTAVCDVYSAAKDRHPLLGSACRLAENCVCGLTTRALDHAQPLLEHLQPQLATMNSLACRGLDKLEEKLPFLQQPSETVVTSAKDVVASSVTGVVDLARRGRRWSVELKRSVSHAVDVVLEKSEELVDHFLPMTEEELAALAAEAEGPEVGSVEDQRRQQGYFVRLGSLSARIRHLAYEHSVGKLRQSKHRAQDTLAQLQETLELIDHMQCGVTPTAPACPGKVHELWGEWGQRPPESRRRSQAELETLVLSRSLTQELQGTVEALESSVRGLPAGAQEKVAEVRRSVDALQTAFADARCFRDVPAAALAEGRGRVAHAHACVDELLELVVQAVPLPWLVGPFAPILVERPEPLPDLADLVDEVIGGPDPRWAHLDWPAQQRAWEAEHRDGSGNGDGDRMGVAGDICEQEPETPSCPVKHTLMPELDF
Target sequence (Q8WTS1 whole entry, looked up): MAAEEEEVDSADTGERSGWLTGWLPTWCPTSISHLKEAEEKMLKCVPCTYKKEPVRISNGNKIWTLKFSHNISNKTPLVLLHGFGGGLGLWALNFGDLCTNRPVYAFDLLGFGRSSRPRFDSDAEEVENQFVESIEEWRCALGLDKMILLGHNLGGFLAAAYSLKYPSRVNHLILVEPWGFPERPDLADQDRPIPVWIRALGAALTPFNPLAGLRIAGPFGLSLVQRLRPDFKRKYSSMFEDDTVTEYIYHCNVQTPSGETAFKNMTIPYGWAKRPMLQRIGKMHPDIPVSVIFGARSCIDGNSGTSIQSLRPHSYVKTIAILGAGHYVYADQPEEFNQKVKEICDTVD
Hsp70 act – Hsp70 transcriptional activators, primary screen, cell-based, HeLa, Hsp70 promoter luciferase, luminescence, 10 µM | activation, % at 10 µM | HeLa Hsp70 promoter luciferase reporter; scaled: vehicle 0, proteasome-inhibitor control 100% | 200,000 compounds, 0.04% hits | AID 1203, 2008;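 active = activation above the mean across all tested compounds plus 3 SD, cutoff set per campaign, cut at about 5.5% in these data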
H9c2 TAG inh – inhibitors of triacylglycerol accumulation, primary screen, cell-based, uHTS, fluorescence, H9c2; H9c2 cells, Nile Red lipid (TAG) fluorescence; cells loaded with 200 µM oleic acid; 230,000 compounds, 0.66% hits; AID 651582, 2012; inhibition, % at 12.5 µM;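 active = pattern-corrected inhibition of lipid staining of at least 50% with the nuclear-stain viability signal not falling by more than 50%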
FXN GAA850 act – FXN promoter activators, primary screen, cell-based, luciferase luminescence, HEK293 lucGAA850; activation, % at 6 µM; 360,000 compounds, 0.56% hits; HEK293 lucGAA850 FXN promoter luciferase reporter, 24 h; percent of 10 µM SAHA response;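 active = activation above the average of all compounds screened plus 3 SD, cutoff fixed separately per campaign, cut at about 7.5% in these data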
Rad51 HR inh – human RAD51 strand exchange inhibitors, primary screen, biochemical, fluorescence; inhibition, % at 10 µM; DNA repair protein RAD51 homolog 1 (Homo sapiens), Q06609; hRad51 DNA strand exchange, fluorescence dequenching; 200,000 compounds, 0.085% hits;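 active = inhibition above 40% at the single screening dose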
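Material: human Rad51–ssDNA filaments; Probe or stimulus: labelled 47-mer dsDNA for strand exchange; Doses: single 10 µM dose; Incubation: 37 °C 15-min filament assembly, 30-min compound preincubation, 15-min exchange; Technique: FRET fluorescence dequenching, excitation 485 nm, emission 520 nm; Measure: Fluorescence-based percent inhibition, control- and blank-normalised; Benchmarks: plate control and blank wells.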
Numbers stand for hits; – = inactive; · = no result given.

SMILES	HIF activator	ABHD5-PLIN5 inh	Hsp70 act	H9c2 TAG inh	FXN GAA850 act	Rad51 HR inh
CC(C)n1cc(NC(=O)c2cc(-c3ccccc3)on2)cn1	–	–	–	50.3	–	–
COc1ccccc1C(=O)Nc1ccncc1	–	–	·	–	–	·
COc1ccccc1-c1cnc(C(O)c2ccc(F)c(F)c2)[nH]1 (stereo unspecified)	·	–	·	–	–	·
CC(=O)c1ccc(N2C(=NC(=O)COc3ccccc3)SC3CS(=O)(=O)CC32)cc1 (stereo unspecified)	472.7	–	·	·	–	·
CC(C)CNC(=O)c1cccc2c1-c1ccccc1C2=O	–	–	·	·	–	·
C=CCOc1nc(-c2ccccc2Cl)nc2ccccc12	63.5	–	·	–	–	–
CCc1ccc2nc(SCC(=O)N3CC(=O)Nc4ccccc43)c(C#N)cc2c1	–	–	–	51	–	–
N=c1c(C(=O)NC2CCCC2)cc2c(=O)n3ccccc3nc2n1C1CCCC1	–	–	–	·	–	–
Cc1cccc(C)c1-n1nnnc1C1(C)CCC(=O)N1CCCn1ccnc1 (stereo unspecified)	·	–	·	·	·	·
COc1ccc(C(=O)Nc2ccc(-c3ccc(C)o3)cc2)cc1S(=O)(=O)N1CCOCC1	–	22	–	–	–	–
CC(C)c1ccc(C(=O)NCCCN2CCOCC2)cc1	–	–	·	–	–	·
CC(=O)C1=C(C)NC(SCC(=O)c2cc(Cl)ccc2Cl)=C(C#N)C1c1ccco1 (stereo unspecified)	–	22.2	–	·	–	–
C#CCOCCOCCOCCNc1nc(N2CCN(C(=O)Cn3cc(CCCCN)nn3)CC2)nc(N2CCN(C(=O)Cn3cc(CC(C)O)nn3)CC2)n1 (stereo unspecified)	–	–	–	–	–	–
N=c1c(C(=O)NCc2ccccc2)cc2c(=O)n3ccccc3nc2n1Cc1ccco1	–	26	–	–	–	–
COc1ccc(N/C=C\C(=O)c2ccc3c(c2)OCO3)cc1	13	–	–	–	–	–
Cc1ccc2c(c1)C1NC(=S)NC(C)(O2)C1C(=O)Nc1ccc(Cl)cc1 (stereo unspecified)	51	–	–	·	–	·
CC(=NNC(=S)N1CC2CCC(CC2)C1)c1cccc(C)n1	·	–	·	53.2	–	·
O=C(N/N=C\c1ccc(Cl)cc1)C1=NOC2COC3(CCN(c4ccc([N+](=O)[O-])cc4)CC3)OCC12 (stereo unspecified)	–	–	·	–	–	–
Cc1cc(C)c(C(=O)N(C)C2CCCN(Cc3ccccc3F)C2)o1 (stereo unspecified)	–	–	·	·	–	·
C/C(=N\Nc1ccc2nncn2n1)c1ccccn1	128.7	–	·	–	–	·
CCN(CC)CCNC(=O)c1c(C)n(-c2ccccc2)c2cc(Br)c(OC)cc12	–	–	–	69	–	–
COc1ccc(C(=O)C(CCC(CNC(C)(C)C)C(=O)c2ccc(OC)cc2)CNC(C)(C)C)cc1 (stereo unspecified)	–	41	–	·	–	–
N#CC(C#N)=c1ccc2c(c1)N1C3=C(CCCC3)CC3CCCCC31N=2 (stereo unspecified)	–	–	–	92.4	–	–
CC(=O)Cn1ncc(Br)c(Br)c1=O	–	–	–	61	–	–
O=C(OCCN1C(=O)c2cccc3c(N4CCOCC4)ccc(c23)C1=O)c1ccc(Cl)cc1	12.0	–	–	·	–	–
SMILES	HIF activator	ABHD5-PLIN5 inh	Hsp70 act	H9c2 TAG inh	FXN GAA850 act	Rad51 HR inh
Cc1nc2ccccc2c(=O)n1/N=C/c1ccc(O)c(O)c1O	–	–	·	·	–	·
C#CCOCCOCCOCCNc1nc(N2CCN(C(=O)CCCCCCCCCCNC(=O)[C@H](CCCCN)n3cc(C[C@@H](C)CC)nn3)CC2)nc(N2CCN(C(=O)CCCCCCCCCCNC(=O)[C@H](CCCN=C(N)N)n3cc(C[C@@H](C)CC)nn3)CC2)n1	·	63	·	–	–	·
CCN(C[C@H]1N[C@@](Cc2ccccc2)(C(=O)OC)[C@H]2C(=O)N(Cc3ccccc3)C(=O)[C@@H]12)C(=O)COc1ccccc1	·	–	·	–	–	·
CCCCC(=O)NC(c1cccs1)c1cc(Cl)c2cccnc2c1O (stereo unspecified)	34	–	–	–	–	–
O=C(Nc1ccc2c(c1)OCCO2)C(c1ccncc1)n1c(=O)c(-c2ccco2)nc2ccccc21 (stereo unspecified)	·	–	·	·	·	·
CCC(Sc1nc(C)cc(=O)[nH]1)C(=O)Nc1sc2c(c1C#N)CCCC2 (stereo unspecified)	23	–	–	·	–	–
C#CCOCCOCCOCCNc1nc(N2CCN(C(=O)CCCCCCCCCCNC(=O)[C@@H](CCSC)n3cc(CCO)nn3)CC2)nc(N2CCN(C(=O)CCCCCCCCCCNC(=O)[C@H](CCCN=C(N)N)n3cc(C[C@@H](C)CC)nn3)CC2)n1	·	64	·	–	–	·
CCOC(=O)c1sc(=S)n(-c2ccccc2)c1C	19.1	–	·	–	–	–
C#CCOCCOCCOCCNc1nc(N2CCN(C(=O)[C@H]([C@@H](C)CC)n3cc(CCC(=O)O)nn3)CC2)nc(N2CCN(C(=O)[C@H](CCCCN)n3cc(CCC(=O)O)nn3)CC2)n1	·	–	·	–	–	·
O=S(=O)(Nc1ccc(O)c(CN2CCCCC2)c1)c1ccccc1	–	–	–	–	–	56.6
COc1ccc2cc(C(C)C(=O)N3CCC(C(N)=O)CC3)ccc2c1 (stereo unspecified)	28.3	–	·	·	–	·
CCOc1ccccc1/C=C/C(=O)c1ccc(Cl)cc1	–	–	–	–	–	–
COc1ccc(CCNC(=O)c2ccc3nc(-c4ccco4)c(-c4ccco4)nc3c2)cc1OC	·	34	–	–	–	·
Cc1onc(-c2c(Cl)cccc2Cl)c1C(=O)N=C(N)N1CCOCC1	–	–	·	–	–	–
C[C@@H](CN1CCC[C@H]1CN1C(N)=NC[C@@H]1Cc1ccccc1)N1C[C@@H](Cc2ccccc2)N(CCc2ccc(Cl)c(Cl)c2)C1=N	·	40.5	·	–	–	·
CCc1nn(CC(=O)NCCc2ccc(OC)cc2OC)c(=O)c2cc3occc3n12	–	–	·	·	–	·
Cc1cc(NC(c2ccc(Cl)cc2)c2ccc3cccnc3c2O)no1 (stereo unspecified)	169	–	–	–	–	–
O=S(=O)(c1ccccc1)N(CC(F)(F)F)c1ccc(C(O)(C(F)(F)F)C(F)(F)F)cc1	·	–	·	–	–	·
CCCS(=O)(=O)NC(=O)C1(C)CCN(C(=O)c2c(-c3ccccc3)noc2C)C1 (stereo unspecified)	·	–	·	–	–	·
OCCN1CCN(C2Cc3cc(Cl)ccc3Sc3ccc(Cl)cc32)CC1 (stereo unspecified) (tested in a mixture with another compound)	–	23	–	–	–	·
